High-throughput results from PubChem BioAssay.
HEK293 NFkB inh: inhibitors of PMA/ionomycin-induced NF-kB reporter, primary screen, antigen receptor NF-kB inhibitor project, cell-based, HEK-293 luciferase reporter, luminescence; HEK-293 NF-kB luciferase reporter; inhibition, % at 3 µM; actives 0.21% (n = 62,000); AID 465, 2006;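 active = inhibition above the mean of all tested compounds plus 3 SD, cut at about 40% in these data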;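 also: 0% = stimulated DMSO wells and 100% = 10 µM reference inhibitor 5653914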
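System – HEK-293 cells with stable firefly luciferase reporter driven by four HIV NF-kB elements · Doses – one dose, 3 µM · Schedule – 1 h compound pre-incubation, 16 h PMA/ionomycin at 37 °C · Technique – luminescence from luciferase substrate reagent · Measure – percent inhibition normalized per plate to DMSO and reference-inhibitor controls · Replicates – tested once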
SF-1 act: activators of human SF-1, primary screen, cell-based, CHO-K1, Gal4-SF-1 LBD, luciferase luminescence; Steroidogenic factor 1 (Homo sapiens), Q13285; CHO-K1 Gal4-SF-1 LBD luciferase reporter; % increase over DMSO SF-1-specific signal; activation, % at 10 µM; actives 1.9% (n = 65,000);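 active = activation above the mean activation of all tested compounds plus 3 SD, cut at about 50% in these data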
Target sequence (Q13285 whole entry, looked up, the tested form may be a part): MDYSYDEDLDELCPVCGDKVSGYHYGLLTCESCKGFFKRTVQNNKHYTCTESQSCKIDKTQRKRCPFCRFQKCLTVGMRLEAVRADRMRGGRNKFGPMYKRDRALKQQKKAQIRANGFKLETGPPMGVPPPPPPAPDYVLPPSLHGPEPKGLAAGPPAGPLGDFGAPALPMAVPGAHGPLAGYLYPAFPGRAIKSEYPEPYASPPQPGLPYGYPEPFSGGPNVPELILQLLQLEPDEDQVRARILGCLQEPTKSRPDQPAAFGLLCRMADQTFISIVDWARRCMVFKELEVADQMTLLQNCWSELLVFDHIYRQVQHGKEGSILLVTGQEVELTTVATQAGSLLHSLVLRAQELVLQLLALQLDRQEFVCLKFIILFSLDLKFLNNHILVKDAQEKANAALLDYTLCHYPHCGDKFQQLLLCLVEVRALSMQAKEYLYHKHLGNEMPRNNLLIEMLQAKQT
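material = CHO-K1 cells with Gal4–hSF-1 LBD chimera plus Gal4-driven luciferase | compound = 10 µM single point, 1% DMSO | incubation = 20 h compound exposure at 37 °C after 1 h cell settling | measured by = SteadyLite luciferase luminescence | evaluation = percent activation relative to DMSO median and mock-transfected background | control set = DMSO negative control and −SF1 background wells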
Jurkat tox 60K: cytotoxicity toward Jurkat T cells, primary screen, cytotoxicity control, cell-based, Jurkat E6.1, 60K MLSMR library; Jurkat E6.1 viability, ATP luminescence, 48 h; inhibition, % at 4 µM; actives 1.2% (n = 56,000); AID 463, 2006;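 active = inhibition above the mean inhibition of all tested compounds plus 3 SD, cut at about 28% in these data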
RORA act: activators of orphan receptor RORA, primary screen, cell-based, luminescence; Nuclear receptor ROR-alpha (Homo sapiens), P35398; CHO-K1 Gal4-RORA LBD luciferase reporter; percent increase over mock-subtracted basal signal; activation, % at 10 µM; actives 1.5% (n = 65,000); AID 560, 2006;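 active = activation above the mean of all tested compounds plus 3 SD, cut at about 49% in these data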;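 also: 0% = DMSO-treated RORA cells and 100% = added signal equal to DMSO minus mock-transfected cells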
Starred values were filed as active, the others as inactive; nt = not tested or not shown. Only some compounds are listed: those with a hit (about 3.9% of all), similar ones and a draw of the others.

SMILES	HEK293 NFkB inh	SF-1 act	Jurkat tox 60K	RORA act
c1ccc(Cc2nnc3sc(-c4ccc5c(c4)OCCO5)nn23)cc1	4	55*	-8	38
CCOC(=O)c1cnc2scnn2c1=O	21	-3	-2	-11
O=C(c1ccccc1)c1c[nH]c2cc3c(cc2c1=O)OCCO3	0	50*	nt	40
CC1CN(S(=O)(=O)c2ccc(NC(=O)c3ccco3)cc2)CC(C)O1 (stereo unspecified)	17	-16	nt	-21
O=c1oc2ccccc2cc1-c1cn2cccnc2n1	-18	36	10	55*
CCOC(=O)CSc1nc2ccc(N3CCOCC3)cc2c(=O)n1Cc1ccc2c(c1)OCO2	0	3	nt	14
CCN(CCCNC(=O)c1cn(CC)c2ccc(S(=O)(=O)N(C)C)cc2c1=O)c1cccc(C)c1	25	10	4	62*
Oc1ccccc1-c1cc(-c2ccccc2Cl)[nH]n1	15	20	6	-7
Cc1c(C(=O)OCC(C)C)[nH]c2c1C(=O)CC(c1ccco1)C2 (stereo unspecified)	36	-18	99*	-13
Cc1ccc(S(=O)(=O)NCc2ccncc2)cc1	18	-42	76*	-56
O=C(c1ccccc1)c1ccc(C(=O)N2CCOCC2)cc1	15	24	3	9
Clc1ccc(-n2nnnc2-c2ccccc2)cc1Cl	7	-9	4	-25
CN(C)C(=O)CSc1nnc(CCN)o1	5	3	5	-14
Cc1cc(C)n2nc(SCC3COc4ccccc4O3)nc2n1 (stereo unspecified)	-17	55*	0	29
COc1ccc(-c2csc(NC(=O)C3CCCO3)n2)cc1 (stereo unspecified)	7	64*	7	17
Cc1cc(C)nc(NS(=O)(=O)c2ccc(N3C(=O)C4CC=C(Cl)CC4C3=O)cc2)n1 (stereo unspecified)	6	7	-5	10
CC(=O)N1C2CCCCC2S[C@H]2CCCCC21 (stereo partly specified)	10	17	-1	-6
Cc1ccc(C(=O)Nc2ccc3c(c2)ncn3C)cc1	-44	38	-3	52*
C/C=C/COC(=O)c1[nH]c2c(c1C)C(=O)CC(c1ccc(N(C)C)cc1)C2 (stereo unspecified)	10	4	0	43
COc1ccccc1-n1c(CNC(=O)c2ccco2)nnc1SCC(=O)Nc1ccc(F)cc1	6	-4	-5	5
O=C(C1CCC(C(=O)N2CCc3ccccc32)CC1)N1CCc2ccccc21 (stereo unspecified)	10	-16	-2	-2
CCOC(=O)c1ccc2nc(NC(=O)C(C)C)sc2c1	-40	43	-3	68*
CSCCNC(=O)c1ccc(C(C)(C)C)cc1	-32	73*	1	73*
COc1cccc(/C=N/n2c(C)nc3ccccc3c2=O)c1O	-6	-2	-3	2
Clc1ccc(CSc2nnc(-c3cccnc3)n2Cc2ccco2)c(Cl)c1	9	11	nt	10
SMILES	HEK293 NFkB inh	SF-1 act	Jurkat tox 60K	RORA act
Oc1ccc(COCc2ccccc2)c2cccnc12	7	5	68*	3
Cc1cccc(/N=C/c2c(O)[nH]c3ccccc23)n1	-16	103*	4	86*
CCC(C)NS(=O)(=O)c1ccc(S(=O)(=O)Nc2cc3c(cc2C(C)=O)OCO3)cc1 (stereo unspecified)	9	5	-3	-3
c1ccc(-c2cc3c(ccc4nonc43)nn2)cc1	8	9	-13	38
CN1C(=O)c2cccc(NC(=O)Cc3ccccc3)c2C1=O	10	19	0	2
O=C(Nc1ccccc1)Nc1cccc2cccnc12	-27	47	-3	86*
O=C(Nc1ccccc1)N1CC=C(c2ccccc2)CC1	-39	87*	-5	49*
COc1ccc(S(=O)(=O)N2CCCCCC2)cc1C(=O)OCc1c(C)noc1C	15	15	3	2
Cc1c(C(=O)OC2CCCC2C)[nH]c2c1C(=O)CCC2 (stereo unspecified)	8	16	7	25
CCCOc1ccc2ccccc2c1/C=N/n1c(C)nnc1-n1nc(C)cc1C	1	31	82*	21
O=C1c2ccccc2C(=O)N1CCSc1nncs1	5	13	-2	0
COC(=O)C1=CNC=C(C(=O)OC)C1c1ccc(C(=O)OC)cc1	14	-6	6	-23
O=C(CCCCn1c(=O)c2ccccc2n(Cc2ccc(F)cc2)c1=O)NCc1ccco1	0	42	37*	37
COc1cccc(-c2cc(C(=O)N3CCCCCC3)no2)c1	-33	-3	4	-20
CC1CCCCC1NS(=O)(=O)c1ccc(S(=O)(=O)NCc2ccncc2)cc1 (stereo unspecified)	14	-70	92*	-69
CC(N=Cc1cccc(O)c1O)c1ccccc1 (stereo unspecified)	-3	-18	28	3
CCOc1ccc(S(=O)(=O)n2cnc3cc(C)c(C)cc32)cc1	29	-38	63*	-66
O=C(O)c1cccnc1SCc1ccccc1	4	4	-2	0
COc1ccccc1N1CCN(C(=O)C2CC=CCC2C(=O)O)CC1 (stereo unspecified)	21	-15	-2	18
CCc1nnc(NC(=O)CSc2nc3cccnc3n2C2CCCCC2)s1	-25	-2	29*	-10
COc1ccccc1Nc1nc(N)nc(-c2cc3ccccc3o2)n1	2	13	2	39
CCCc1cc(=O)n2[nH]c(-c3ccccc3)cc2n1	-44	68*	-4	52*
COC(=O)Cn1c(C)nc2c(sc3nc(C)cc(C)c32)c1=O	-11	50*	-2	40
Cc1nc(-c2ccccc2)nc2[nH]c(C(C)C)cc(=O)c12	1	-4	6	22
COc1ccc(S(=O)(=O)NCc2ccncc2)cc1OC	23	-10	21	5
SMILES	HEK293 NFkB inh	SF-1 act	Jurkat tox 60K	RORA act
Cc1nnc(SCC(=O)Nc2ncc(Cc3ccc(F)cc3)s2)n1N	17	-11	-3	7
Cc1ccc(SCCCCN2C(=O)NC(C)(C)C2=O)cc1	15	13	4	11
COc1ccc(-c2nnc(SC(C)C(=O)Nc3ccc4c(c3)OCCO4)o2)cc1 (stereo unspecified)	11	50*	-7	25
Clc1ccccc1CSc1nnc(-c2ccccn2)n1Cc1ccco1	13	2	nt	-17
Cc1csc2ncc(C(=O)Nc3ccc4c(c3)OCCO4)c(=O)n12	-28	34	-3	97*
CC1Cc2cc(C3(O)C(=O)c4ccccc4C3=O)ccc2N1 (stereo unspecified)	5	11	-1	9
CCN(CC)c1ccc(-c2nn3c(-c4n[nH]c5c4CCC5)nnc3s2)cc1	34	-46	97*	-27
N#Cc1nc(-c2ccc(OCc3ccccc3)cc2)oc1NCc1cccnc1	13	14	5	7
COc1ccc2c(c1)CCc1c(C(=O)NCCN3CCOCC3)noc1-2	12	-3	7	19
Cc1c(C(=O)OC2CCCC2)[nH]c2c1C(=O)CC(c1ccco1)C2 (stereo unspecified)	26	-44	100*	-41
